The source of these data is ChEMBL document CHEMBL1131051, “Novel combretastatin analogues effective against murine solid tumors: design and structure-activity relationships” (J Med Chem, 1998).

As usually defined, the IC50 is the point on the concentration scale where inhibition reaches its midpoint. A low value points to greater potency.

In experiment [1] the test system is Colon 26. Kind of experiment: Growth inhibition of colon 26 adenocarcinoma cells by 50 %. The settings on record: Mus musculus. The class given is functional, cell-based. In a few lines: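 Murine Colon 26 adenocarcinoma cells were kept in RPMI-1640 with 10% FBS. Cells were seeded at 1×10^5 cells/ml in 96-well plates and held 24 h at 37 °C in CO2. They were then exposed to a range of compound concentrations for 48 h, and viable cells were counted by MTT dye reduction. IC50 is the mean of three independent assays.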

In the next experiment the target is Tubulin (Bos taurus, UniProt Q6B856+Q862L2+Q862F3). Kind of experiment: Inhibitory activity against tubulin polymerization. Type of experiment: protein assay. Put shortly:
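Tubulin polymerization was started with GTP. It was followed turbidimetrically at 350 nm at 37 °C, and extent was read after 20 min incubation. IC50 was determined graphically, averaging three independent assays.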

For experiment [2], the system named is HCT-15. Kind of experiment: Antitumor activity at dose 40 mg/kg in HCT-15 cells. The class given is functional, Mus musculus. Put shortly:
(§1)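 Tumor fragments (5 mg) implanted sc on day 0: Colon 26 into CD2F1 mice, Colon 38 or 3LL into BD2F1 mice, HCT-15 into ICR nu/nu mice. Dosing iv on days 7, 11 and 15. On day 21, two caliper diameters were measured; tumor weight = length × width²/2. IR (%) = (1 − T/C) × 100, from mean treated versus control tumor weights.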

Experiment [3] concerns Colon 26. Kind of experiment: (§2) Antitumor activity at dose 40 mg/kg in colon26 cells. The class given is functional, Mus musculus. In a few lines: as §1
Experiment [4] can be described thus: as §2. Type of experiment: functional, Mus musculus. Put shortly:
as §1

Experiment [5] deals with Lewis lung carcinoma cell line. Kind of experiment: Antitumor activity at dose 40 mg/kg in Lewis lung carcinoma cells (3LL) cells. Type of experiment: functional, Mus musculus. Put shortly: as §1
In experiment [6] the test system is MC-38. Kind of experiment: Antitumor activity at dose 10 mg/kg in colon38 cells. The class given is functional, Mus musculus. Put shortly: as §1
Experiment [7] deals with Colon 26. Kind of experiment: Antitumor activity at dose 5 mg/kg in murine colon26 cells. Type of experiment: functional, Mus musculus.
The test system of experiment [8] is MC-38. Kind of experiment: Antitumor activity at dose 10 mg/kg in Murine colon38 cells. Type of experiment: functional, Mus musculus. Put shortly:
as §1

Experiment [9] deals with Colon 26. Kind of experiment: Antitumor activity at dose 10 mg/kg in murine colon26 cells. The class given is functional, Mus musculus. Put shortly: as §1
Experiment [10] concerns HCT-15. Kind of experiment: Antitumor activity at dose 10 mg/kg in HCT-15 cells. The class given is functional, Mus musculus. In a few lines:
as §1

In experiment [11] the test system is Colon 26. Kind of experiment: Antitumor activity at dose 160 mg/kg in murine colon26 cells. The class given is functional, Mus musculus.

SMILES strings stand for the structures.

`COc1ccc(/C(=C\c2cc(OC)c(OC)c(OC)c2)C(N)=O)cc1N` gave a half-inhibitory concentration (IC50) in the experiment with Colon 26 [1] of 223 nM.

As to `COc1ccc(CC(C#N)c2cc(OC)c(OC)c(OC)c2)cn1` (stereo unspecified), the 50% inhibitory concentration (IC50) with Colon 26 [1] is more than 3000 nM; against Tubulin it was more than 20000 nM.

On to `COc1ccc(/C=C(/C=O)c2cc(OC)c(OC)c(OC)c2)cc1`, for which the IC50 is 213 nM in the experiment on Colon 26 [1] and 4000 nM on Tubulin.

As to `COc1ccc(/C=C(/CO)c2cc(OC)c(OC)c(OC)c2)cc1`, the concentration for half-maximal inhibition (IC50) with Colon 26 [1] is 363 nM; on Tubulin it was more than 20000 nM.

As to `COc1cc(/C(C#N)=C\c2ccc(Cl)c(N)c2)cc(OC)c1OC`, the half-inhibitory concentration (IC50) with Colon 26 [1] was determined as 58.1 nM; against Tubulin, 6000 nM.

Take `COc1ccc(/C=C(/C#N)c2ccc(OC)c(OC)c2)cc1N`: the figures for the IC50 in the experiment with Colon 26 [1] and against Tubulin were 8.1 nM and 7000 nM, respectively.

For `COc1cc(/C(C#N)=C\c2ccc(C)c(N)c2)cc(OC)c1OC`, the values for the IC50 in the experiment with Colon 26 [1] and on Tubulin were 61.7 nM and 10000 nM, respectively.

Consider `COc1ccc(/C=C(/C#N)c2cc(OC)c(OC)c(OC)c2)cc1NC(C)=O`, for which the IC50 with Colon 26 [1] was found to be 18.3 nM; against Tubulin, 10000 nM.

On to `COc1ccc(/C=C(/C#N)c2cc(OC)c(OC)c(OC)c2)cc1O`, for which the IC50 in the experiment with Colon 26 [1] is 23.5 nM; against Tubulin, 5000 nM.

As to `COc1ccc(/C=C(/CN)c2cc(OC)c(OC)c(OC)c2)cc1`, the IC50 in the experiment with Colon 26 [1] was more than 3000 nM; at Tubulin, more than 20000 nM.

On to `COc1ccc(/C=C(/C#N)c2ccccc2)cc1N`, for which the IC50 in the experiment with Colon 26 [1] was 36 nM; against Tubulin it was 8000 nM.

For `COc1ccc(CC(C#N)c2cc(OC)c(OC)c(OC)c2)cc1N` (stereo unspecified), the half-inhibitory concentration (IC50) with Colon 26 [1] turned out to be 22.5 nM; against Tubulin, 7000 nM.

Turning to `COc1cc(/C=C\c2ccc(C)c(N)c2)cc(OC)c1OC`, the IC50 with Colon 26 [1] was found to be 43.5 nM; at Tubulin, 4000 nM.

Consider `COc1ccc(/C=C(/C#N)c2cc(OC)c(OC)c(OC)c2)cc1N`, for which the half-inhibitory concentration (IC50) was found to be 5.9 nM with Colon 26 [1] and 10000 nM against Tubulin.

Turning to `COc1ccc(/C=C(/C#N)c2cc(OC)c(OC)c(OC)c2)cn1`, the IC50 with Colon 26 [1] was 2370 nM; on Tubulin, more than 20000 nM.

As to `COc1ccc(/C=C(/C#N)c2cc(OC)c(OC)c(OC)c2)cc1`, the IC50 with Colon 26 [1] turned out to be 18 nM; at Tubulin, 6000 nM.

For `COc1ccc(/C=C(\C#N)c2cc(OC)c(OC)c(OC)c2)cc1N`, the half-inhibitory concentration (IC50) is 12.6 nM with Colon 26 [1] and more than 20000 nM against Tubulin.

With `COc1ccc(/C=C(/C[N+](C)(C)C)c2cc(OC)c(OC)c(OC)c2)cc1.[I-]`, the values for the IC50 with Colon 26 [1] and against Tubulin were more than 3000 nM and more than 20000 nM, respectively.

As for `COc1ccc(/C(C#N)=C\c2ccc(OC)c(N)c2)cc1`, the IC50 in the experiment with Colon 26 [1] stood at 1430 nM; against Tubulin, 9000 nM.

For `COc1ccc(/C(C#N)=C\c2cc(OC)c(OC)c(OC)c2)cc1N`, the IC50 worked out at 235 nM with Colon 26 [1] and 5000 nM against Tubulin.

On to `COc1ccc(/C=C(/C(N)=O)c2cc(OC)c(OC)c(OC)c2)cc1N`, for which the 50% inhibitory concentration (IC50) with Colon 26 [1] stood at 195 nM; against Tubulin, 3000 nM.

Turning to `COc1cc(/C(C#N)=C/c2ccc(C)c(N)c2)cc(OC)c1OC`, the IC50 with Colon 26 [1] is 722 nM; on Tubulin it was more than 20000 nM.

With `COc1ccc(/C=C(\C#N)c2cc(OC)c(OC)c(OC)c2)cc1[N+](=O)[O-]`, the results for the concentration for half-maximal inhibition (IC50) in the experiment on Colon 26 [1] and against Tubulin were more than 3000 nM and more than 20000 nM, respectively.

`COc1ccc(/C=C(\C#N)c2cc(OC)c(OC)c(OC)c2)cc1`: the IC50 in the experiment on Colon 26 [1] was 63.7 nM; against Tubulin, more than 20000 nM.

`COc1ccc(/C=C\c2cc(OC)c(OC)c(OC)c2)cc1N`: the IC50 with Colon 26 [1] turned out to be 5.1 nM.

`COc1cc(/C=C\c2ccc(Cl)c(N)c2)cc(OC)c1OC`: the results for the 50% inhibitory concentration (IC50) with Colon 26 [1] and against Tubulin were 68.9 nM and 3000 nM, respectively.

As to `COc1ccc(/C=C(/C#N)c2cc(OC)c(OC)c(OC)c2)cc1[N+](=O)[O-]`, the 50% inhibitory concentration (IC50) with Colon 26 [1] turned out to be 135 nM; against Tubulin, 5000 nM.

For `COc1ccc(/C=C\c2cc(OC)c(OC)c(OC)c2)cc1N.Cl`, the IR in the experiment on HCT-15 [2] turned out to be 53%; in the experiment with Colon 26 [3], 69%; in experiment [4], 62%; in experiment [5] it was 65%; in the experiment on MC-38 [6], 72%.

As to `COc1cc(/C(C#N)=C\c2ccc(Cl)c(N)c2)cc(OC)c1OC.Cl`, the IR in the experiment with Colon 26 [7] is -23%.

For `COc1cc(/C=C\c2ccc(C)c(N)c2)cc(OC)c1OC.Cl`, the IR with Colon 26 [3] worked out at 62%.

On to `COc1ccc(/C=C(/C#N)c2cc(OC)c(OC)c(OC)c2)cc1N.Cl`, for which the IR in the experiment with MC-38 [8] is listed as 75%; in experiment [5] it was 59%; in the experiment on Colon 26 [9] it was 77%; in the experiment on HCT-15 [10] it was 28%.

Regarding `COc1cc(/C(C#N)=C\c2ccc(C)c(N)c2)cc(OC)c1OC.Cl`, the IR in the experiment on Colon 26 [7] is on record as 11%.

Regarding `COc1ccc(/C=C\c2cc(OC)c(OC)c(OC)c2)cc1O` [COMBRETASTATIN A4], half-maximal inhibition with Colon 26 [1] (IC50) was put at 18 nM. Besides, the IR with Colon 26 [11] came to 31%.
